Reference: publication PMC4527528 (Chemistry & biology, 2015)

Experiments:
ABHD4 [1] = molecular target: T1, ABHD4 (Homo sapiens, UniProt Q8TB40); test: Gel-based competitive ABPP; format: biochemical; conditions: combined transfected HEK293T lysate
T1 sequence (Q8TB40 1-342): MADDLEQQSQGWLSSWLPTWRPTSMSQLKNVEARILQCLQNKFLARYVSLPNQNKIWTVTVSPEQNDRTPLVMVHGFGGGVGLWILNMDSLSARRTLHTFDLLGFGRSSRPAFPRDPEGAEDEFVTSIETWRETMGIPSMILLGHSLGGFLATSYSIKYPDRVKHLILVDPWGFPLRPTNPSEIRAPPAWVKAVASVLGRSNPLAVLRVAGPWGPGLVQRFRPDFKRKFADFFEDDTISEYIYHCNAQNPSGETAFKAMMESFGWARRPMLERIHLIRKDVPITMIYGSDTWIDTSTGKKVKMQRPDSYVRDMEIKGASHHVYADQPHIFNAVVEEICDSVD

ABHD3 = molecular target: T2, ABHD3 (Homo sapiens, UniProt Q8WU67); test: ABPP-SILAC, in situ treatment of PC3 cells; format: cell-based; conditions: 4 h, FP-biotin probe
T2 sequence (Q8WU67 1-409): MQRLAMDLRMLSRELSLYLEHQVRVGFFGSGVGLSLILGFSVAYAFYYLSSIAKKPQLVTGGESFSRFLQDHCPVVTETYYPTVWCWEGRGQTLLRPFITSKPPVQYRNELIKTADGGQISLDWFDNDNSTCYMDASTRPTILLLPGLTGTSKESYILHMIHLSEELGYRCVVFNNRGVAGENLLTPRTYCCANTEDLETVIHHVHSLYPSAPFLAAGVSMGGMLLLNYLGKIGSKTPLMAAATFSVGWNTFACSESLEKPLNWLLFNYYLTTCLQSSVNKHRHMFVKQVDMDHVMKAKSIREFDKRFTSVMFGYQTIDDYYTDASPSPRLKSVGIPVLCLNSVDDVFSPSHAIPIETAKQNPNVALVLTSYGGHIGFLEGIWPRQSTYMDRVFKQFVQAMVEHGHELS
Method in brief: (§1)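 Heavy-isotope PC3 cells (RPMI plus serum, grown to confluency) get fresh medium with test compound; light cells get DMSO. Incubated 4 h at 37 °C, 5% CO2, then PBS-washed and sonicated in PBS. Proteomes (2 mg/mL) labelled with FP-biotin (2.5 µM, 1 h) or ABC45 (5 µM, 1 h), then CuAAC to biotin-azide. Heavy and light combined, streptavidin-enriched, trypsin-digested on bead, analysed by LC-MS/MS; SILAC ratios; two independent experiments.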

PPT1 [2] = molecular target: T3, PPT1 (Homo sapiens, UniProt P50897); test: In situ competitive ABPP; format: cell-based; conditions: transfected HEK293T cells
T3 sequence (P50897 28-306): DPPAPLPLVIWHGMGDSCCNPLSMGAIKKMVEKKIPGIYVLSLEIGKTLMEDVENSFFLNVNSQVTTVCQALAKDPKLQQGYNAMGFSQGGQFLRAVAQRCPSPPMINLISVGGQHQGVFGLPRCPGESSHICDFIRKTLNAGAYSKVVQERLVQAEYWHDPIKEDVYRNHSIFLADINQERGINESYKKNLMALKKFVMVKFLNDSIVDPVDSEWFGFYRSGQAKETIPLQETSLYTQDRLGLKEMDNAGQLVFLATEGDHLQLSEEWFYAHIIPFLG
Method in brief: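 HEK293T cells transiently transfected with human PPT1 are grown to confluency in DMEM plus serum. Treated in fresh medium with test compound or DMSO, 4 h, 37 °C, 5% CO2. Washed, sonicated in PBS, and lysates labelled with the ABC45 click probe. Rhodamine-azide added by CuAAC; PNGaseF deglycosylation for the blockade test; SDS-PAGE and in-gel fluorescence.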

PPT1 [3] = molecular target: T3, PPT1; test: ABPP-SILAC with ABC45 probe, in situ treatment of PC3 cells; format: cell-based; conditions: 1 µM, 4 h, ABC45 probe (5 µM, 1 h)
Method in brief: as §1

ABHD4 [4] = molecular target: T1, ABHD4; test: ABPP-SILAC, in situ treatment of PC3 cells; format: cell-based; conditions: 4 h, FP-biotin probe
Method in brief: as §1

Cytotoxicity = format: cell-based; conditions: read-out: cell toxicity IC50
serine hydrolases = test: ABPP-SILAC serine hydrolase selectivity profile in PC3 cells; format: cell-based, human; conditions: PC3 cells in situ, 1 or 0.1 µM, 4 h; ABHD6 and CPVL
Method in brief: as §1

PPT1 [5] = molecular target: T4, PPT1 (Mus musculus, UniProt O88531); test: In vivo gel-based ABPP of mouse tissues; conditions: C57BL6 mice, intraperitoneal, 4 h, central and peripheral tissues
T4 sequence (O88531 28-306): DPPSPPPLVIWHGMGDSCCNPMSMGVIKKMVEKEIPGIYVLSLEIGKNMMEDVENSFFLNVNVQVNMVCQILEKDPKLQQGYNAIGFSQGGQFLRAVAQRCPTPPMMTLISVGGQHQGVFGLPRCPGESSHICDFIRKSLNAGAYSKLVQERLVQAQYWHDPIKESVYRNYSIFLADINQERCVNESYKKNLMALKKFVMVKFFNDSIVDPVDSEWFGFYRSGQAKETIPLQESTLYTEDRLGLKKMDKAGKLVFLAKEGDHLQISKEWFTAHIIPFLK
Method in brief: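 C57Bl/6 mice dosed intraperitoneally across 1–40 mg/kg in saline/ethanol/emulphor 18:1:1 (v/v/v), or vehicle. After 4 h, isoflurane anaesthesia, cervical dislocation and tissue harvest. Tissue proteomes (1 mg/mL) labelled with ABC45 (1 µM, 60 min) and rhodamine-azide by CuAAC, PNGaseF-treated after labelling, resolved by SDS-PAGE and scanned for fluorescence.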

ABHD4 [6] = molecular target: T1, ABHD4; format: biochemical; conditions: in vitro, lysates from ABHD4-transfected HEK293T cells
endogenous PPT1 = molecular target: T5, endogenous PPT1 (Homo sapiens, UniProt P50897); test: MU-6S-Palm-βD-Glc substrate assay after in situ treatment of PC3 cells; format: cell-based; conditions: 500 nM, 4 h
T5 sequence (P50897 28-306): T3 sequence (P50897 28-306)
Method in brief: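 PC3 cells (RPMI plus serum, confluent) treated in situ with test compound or DMSO for 4 h at 37 °C, 5% CO2, then washed and sonicated in PBS. Lysate PPT1 activity measured with MU-6S-Palm-βD-Glc: thioester hydrolysis, then sweet almond β-glucosidase releases 4-methylumbelliferone, read by fluorescence. Activity compared with DMSO controls; three independent experiments.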

## COc1ccc(N2CCN(C(=O)ON3C(=O)C4CN(Cc5ccc(Oc6ccccc6)cc5)CCN4C3=O)CC2)cc1 (centres unmarked) [ABC34]
ABHD4 [1]
  preference for ABHD4 over ABHD3: preferentially inhibited ABHD4 over ABHD3
ABHD3; 1 µM
  inhibition of ABHD3: ~ 80%
PPT1 [2]; 5 µM, 4 h
  blockade of ABC45 reactivity of recombinant human PPT1: blocked
PPT1 [3]
  inhibition of PPT1: more than 90%
ABHD4 [4]; 1 µM
  inhibition of ABHD4: completely inhibited

## COc1ccc(N2CCN(C(=O)ON3C(=O)C4CN(CC5CCN(Cc6ccccc6)CC5)CCN4C3=O)CC2)cc1 (centres unmarked) [ABC44]
PPT1 [2]; 200 nM
  in situ inhibition of hPPT1: complete inhibition
Cytotoxicity
  IC50: > 50 µM
Serine hydrolases
  cross-reactive serine hydrolase activities: two of the >40 quantified SH activities
PPT1 [5]
  dose producing near-complete blockade of PPT1: 1 to 5 mg/kg
ABHD4 [6]
  effect on NAPE hydrolysis activity of ABHD4: neither ABC44 (17) nor the LYPLA1/2 inhibitor JJH254 (7) altered
Endogenous PPT1
  4-MU-6S-Palm-βD-Glc hydrolysis activity compared to DMSO-treated control cells: substantial reductions
  reduction in endogenous PPT1 activity: 90%

## O=C(ON1C(=O)C2CN(Cc3ccc(Oc4ccccc4)cc3)CCN2C1=O)N1CCC(c2ccccc2)CC1 (centres unmarked) [ABC47]
ABHD3; 0.5 µM
  inhibition of ABHD3: inhibit both ABHD3 and ABHD4
ABHD4 [4]; 0.5 µM
  inhibition of ABHD4: inhibit both ABHD3 and ABHD4
